Most compounds without a hit are left out; they make up all but 1.8% or so of the library.
MC4R barr agon = agonists of human melanocortin 4 receptor (MC4R) beta-arrestin. AID 540308. activation, % at 8.9 µM. U2OS MC4R beta-arrestin complementation, luminescence; percent of melanotan II response, DMSO zero. 360,000 tested, 0.98% active;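 active means activation above a per-plate cutoff, the mean activation of sample wells on that plate plus 3 SD, cut at about 8% in these data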
TLR4 MyD88 comp = blocks binding of human TLR4 to MyD88 | inhibition, % at 8.4 µM | 200,000 tested, 0.18% active | O00206+Q99836 | HeLa CL3-4 TLR4/MyD88 BLA complementation, FRET ratio; in the data active means inhibition above about 25%;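 further: 0% = vehicle and 100% = reference inhibitor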
TLR9-MyD88 block = inhibitors of human TLR9-MyD88 binding. Q9NR96+Q99836. CHO BLA complementation TLR9-MyD88, CCF4 FRET ratio. inhibition, % at 4.98 µM. 340,000 tested, 0.21% active. AID 504734;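 active means inhibition above the mean over all tested compounds plus 3 SD, cut at about 21% in these data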;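 further: 0% = DMSO only wells and 100% = clavulanate BLA inhibitor control wells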
NOD2 RIPK2 PPI = NOD2-RIPK2 protein interaction inhibition | O43353 | CHO BLA complementation NOD2-RIPK2, CCF4 ratio | inhibition, % at 4.98 µM | 360,000 tested, 0.38% active | AID 624267; in the data active means inhibition above about 21%;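 further: 0% = vehicle only and 100% = reference blocker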
MC4R antagonist = human MC4R antagonism in cAMP assay | inhibition, % at 6.5 µM | P32245 | MC4R-expressing cells, MTII-stimulated cAMP, LANCE TR-FRET | 360,000 tested, 0.48% active;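 active means inhibition above its plate's cutoff, the mean of tested wells on that plate plus 3 SD, cut at about 29% in these data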;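 further: 0% = Melanotan II alone and 100% = Melanotan II plus saturating MCL0020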
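Assay system: U2OS cells stably expressing human melanocortin 4 receptor (MC4R) / Dosing: 6.5 µM / Timing: compound 30 min, challenge 1 h, detection 1 h / Measured by: Eu-cAMP/anti-cAMP TR-FRET, emission 671 nm / Replicates: singlicate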
An asterisk follows results filed as active; / = no result given.

SMILES	MC4R barr agon	TLR4 MyD88 comp	TLR9-MyD88 block	NOD2 RIPK2 PPI	MC4R antagonist
O=C(Nc1cnn(Cc2ccc(F)cc2)c1)c1cc(-c2cccs2)on1	13*	6	1	8	-1
O=C1/C(=C/c2ccccc2)SC(=S)N1N1C(=O)C2CC2C1=O (centres undefined)	3	3	-9	-3	0
CCC1CCc2c(sc3nc(SCC(=O)NCc4ccco4)n(-c4ccccc4)c(=O)c23)C1 (centres undefined)	8.7*	11	0	8	9
O=C(O)COc1cccc(NC(=O)c2ccccc2)c1	-1	-8	8	-5	10
O=C(C[C@@H]1C/C=C\C[C@@H](Cc2ccc(F)cc2)C(=O)OC[C@@H]2CCCN2C1=O)NCCO	-3	/	-8	-8	10
O=C(NCCN1CCCCC1)/C(=C/c1ccco1)NC(=O)c1ccccc1	1	/	-1	-4	0
COc1ccc(C(C(=O)NC2CCCCC2)N(C(=O)CCl)c2ccc(Cl)cc2)cc1 (centres undefined)	13*	-8	7	-2	20
Cc1ccc(S(=O)(=O)Nc2ccc3ccccc3c2)cc1	9.4*	/	-3	-1	2
CC(C)C1C(C#N)=C(N)Oc2n[nH]c(-c3ccc4ccccc4c3)c21 (centres undefined)	9.4*	13	-8	-1	-14
CN(C)CC(CCC(CN(C)C)C(=O)c1ccccc1)C(=O)c1ccccc1 (centres undefined)	-1	/	14	60*	-21
CCCC1(CC)C(=O)NC(=O)N=C1N (centres undefined)	-2	/	-1	-6	4
CN1CCN(S(=O)(=O)c2ccc(Cl)s2)CC1	-1	/	-1	-10	15
CCCc1nn(C)c(C(=O)Nc2cccc(CC)c2)c1Cl	6	-14	-14	-5	6
Cc1cc(C)cc(NS(=O)(=O)CCCS(=O)(=O)Nc2cc(C)cc(C)c2)c1	19*	/	0	1	2
O=c1cc(-c2ccccc2)nc2c(Cl)cc(Cl)cn12	-1	/	3	4	-4
CNCc1nc2ccccc2[nH]1	-1	8	6	-13	2
Cc1ccccc1OCC(=O)NC(=S)Nc1ccc(S(=O)(=O)NC2CCCCC2)cc1	3	-10	1	-6	4
COC(=O)c1[nH]c2ccccc2c1NC(=O)/C=C/c1ccc2c(c1)OCO2	8.4*	-7	5	-2	-4
COc1cc(SC)ccc1C(=O)Nc1ccc2c(c1)CCC2	1	/	2	1	-3
CCOc1ccc(CNC(=S)Nc2ccccc2)cc1Cl	4	/	-6	-4	15
O=C(c1cccc(Cl)c1)c1nn(-c2ccccc2)c(=O)cc1C(F)(F)F	8.5*	0	-7	0	-5
N#CCOc1ccccc1CNC[C@H]1O[C@@H](n2cnc3c(=O)[nH]c(N)nc32)[C@H](O)[C@@H]1O	/	/	/	-8	/
CCc1ccc2c(c1)cc(CN(C(=S)Nc1cccc(C)c1)C1CC1)c1nnnn12	13*	11	6	0	-10
O=C1CCCN1C(=O)CSc1ccc2ccccc2n1	-2	/	3	-14	8
CC1(C)Oc2ccc3ccc(=O)oc3c2/C(=C/Nc2cccc(O)c2)C1=O	8.6*	0	/	-6	10
O=C(CSc1nc2ccccc2n1S(=O)(=O)c1cccc([N+](=O)[O-])c1)NCCc1ccccc1	9.4*	2	1	3	3
COc1ccc(CNCCC(c2ccccc2)c2ccc3c(c2)OCO3)cc1 (centres undefined)	9.1*	3	-4	2	0
Cc1ccccc1C(=O)Nc1ccnn1C1CCN(Cc2cnn(C)c2)CC1	-2	/	-9	-1	3
O=[N+]([O-])c1ccc(Cl)cc1Sc1cccc2cccnc12	4	-5	-2	2	4
CCc1ccc(Nc2nc(N)nc(CSc3nnnn3-c3ccccc3)n2)cc1	8.5*	2	7	5	-11

Source: PubChem
